One experiment relates to adenovirus type 5. Put plainly: Adenovirus assay: adenovirus-5 replication in HFF cells, viral DNA by qPCR. It counts as cell-based. Conditions: read-out: EC50, adenovirus replication; data not shown. For orientation: In qPCR the cycle at which signal appears reflects the starting amount.
For experiment [1], the system named is IM9 cells. Description: Growth of IM9 cell line. Type of experiment: cell-based, human. The note with it: read-out: EC50, growth of IM9 cells; data not shown.
Experiment [2] concerns MT4 cells. Put plainly: Growth of MT4 cell line. It counts as cell-based, human. Conditions: read-out: EC50, growth of MT4 cells; data not shown.
In a further experiment the test system is episomal HPV-16 DNA. Description: Hybrid capture assay for HPV16 DNA in W12-20850 cells. Conditions: read-out: EC50, reduction of HPV DNA; W12 cells; data not shown. It counts as cell-based. The method, boiled down:
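W12-20850 cells seeded at 7.5 × 10^3/well onto compound (100 to 0.001 μM), 4 days at 37 °C, 5% CO2. MTS growth read, then same cells lysed in 0.2N NaOH/1% Igepal. Episomal HPV-16 DNA measured by hybrid capture: 90 °C 6.5 min, 42 °C overnight, anti-digoxigenin HRP, chemiluminescence. HPV DNA/MTS ratio expressed as % of untreated control. Fit to modified Hill equation.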

In a further experiment the test system is W12-20850 cells. Description: Growth of W12-20850 cells, MTS. Type of experiment: cell-based, human. The note with it: read-out: EC50, inhibition of growth of W12 cells; data not shown. Put shortly:
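For the time course, test compound was added at time zero to cells growing in 96-well plates. Growth was followed as rate of MTS reduction over 3 days from day zero, with untreated controls alongside.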

In experiment [3] the test system is IM9 cells. Put plainly: Apoptosis assay. Type of experiment: cell-based, human. Conditions: IM9, 20 h exposure. Put shortly:
(§1)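 Apoptosis read as cytoplasmic histone-associated DNA fragments with a Cell Death Detection ELISA kit. Exposure was 20 h for IM9 and MT4 and 40 h for W12 and U937. A405 was read kinetically at 30 °C, and the rate per hour came from linear regression of the linear portion. A Fas-activating antibody was the positive control.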

Experiment [4] has as its system MT4 cells. Description: Apoptosis assay. It counts as cell-based, human. Conditions: MT4, 20 h exposure. Put shortly:
as §1

A further experiment has as its system W12 cells. Put plainly: Apoptosis assay. Type of experiment: cell-based, human. Conditions: W12, 40 h exposure. The method, boiled down: as §1
In another experiment the test system is U937 cells. Description: Apoptosis assay. It counts as cell-based, human. Conditions: U937, 40 h exposure. Put shortly: as §1

In general, EC50 refers to the concentration giving half of the maximal effect.

For the molecule `O=C(N[C@H]1CCCc2c1[nH]c1ccc(Cl)cc21)c1ccccn1` [GSK984], the EC50 is greater than 10 µM with adenovirus type 5; 13 µM in the experiment on IM9 cells [1]; 35 µM with MT4 cells [2]; 6.9 ± 0.68 µM in the experiment on episomal HPV-16 DNA; 17 ± 3.6 µM in the experiment with W12-20850 cells. Also, the Apoptosis result with IM9 cells [3], with MT4 cells [4], in the experiment with W12 cells and with U937 cells was “did not induce apoptosis” each time.

The values above are taken from paper PMC7114156 (Antiviral Research, 2009).
